Test results as given in ChEMBL document CHEMBL3414483, “New heterocyclic hybrids of pyrazole and its bioisosteres: design, synthesis and biological evaluation as dual acting antimalarial-antileishmanial agents” (Eur J Med Chem, 2015).
In brackets after ≈: the same amount, converted by molar mass.

What was measured:
Leishmania aethiopica [1] = assay: Antileishmanial activity against amastigote stage of Leishmania aethiopica after 72 hrs by resazurin staining-based fluorescence assay; type: functional, organism-based
In short: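 Axenic L. aethiopica amastigotes (50 µl of 2 × 10^7 cells/ml) exposed to serial dilutions at final 0.04–10 µg/ml for 72 h at 31 °C, humidified, 5% CO₂. Resazurin was added at 68 h and fluorescence read at 72 h (ex 530/em 590 nm). EC50 from sigmoidal dose–response fits, mean ± SD of triplicate experiments run in duplicate. Controls were medium alone and 1% DMSO.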

Leishmania aethiopica [2] = assay: Antileishmanial activity against promastigote stage of Leishmania aethiopica after 24 hrs by alamar blue staining-based […]; type: functional, organism-based
In short: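 L. aethiopica promastigotes, 3 × 10^6 per well, given compounds from DMSO stocks in three-fold dilutions at 10 to 0.04 µg/ml (final DMSO ≤0.1%), in duplicate, at room temperature (21 ± 1 °C). Alamar blue (resazurin) was added after 24 h and absorbance read 48 h later at 540 and 630 nm. Negative control was parasites, medium and DMSO.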

Plasmodium berghei [3] = assay: Antimalarial activity against Plasmodium berghei str. ANKA infected in Swiss albino mouse assessed as supression of parasitemia at 0.048 mmol/kg/day, po qd for 3 days by microscopic analysis relative to control; type: functional
In short: (§1)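 Four-day suppressive test. Mice were infected iv on day 0 with 0.2 ml of 2 × 10^7 P. berghei ANKA-parasitized erythrocytes from a donor mouse, diluted in saline. From 2 h post-infection they were dosed orally at 0.048 mmol/kg/day for days 0–3, five mice per group. The vehicle was 7% Tween and 3% ethanol in water. On day 4, Giemsa smears were scored over 5 fields of about 100 RBC each. Suppression was calculated relative to the vehicle group, taken as 100%.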

Plasmodium berghei [4] = assay: Antimalarial activity against Plasmodium berghei str. ANKA infected in Swiss albino mouse assessed as parasitemia at 0.048 mmol/kg/day, po qd […] by microscopic analysis relative to control; type: functional; in short: as §1
Plasmodium berghei [5] = assay: Antimalarial activity against Plasmodium berghei str. ANKA infected in Swiss albino mouse assessed as survival at 0.048 mmol/kg/day, po qd for 3 days by microscopic analysis relative to control; type: functional
In short: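 P. berghei ANKA infected mice, 4-day suppressive test. Day 0: 0.2 ml of 2 x 10^7 parasitized erythrocytes given i.v. (donor blood, 20-30% parasitemia, diluted in saline). Oral dosing at 0.048 mmol/kg/day from 2 h post-infection, then days 1-3 at 24 h intervals. Vehicle 7% Tween, 3% ethanol in water. Five mice/group. Survival time recorded per mouse; mean compared with vehicle group.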

Compound | IC50 (Leishmania aethiopica [1]) | IC50 (Leishmania aethiopica [2]) | Activity (Plasmodium berghei [3]) | Activity (Plasmodium berghei [4]) | Survival (Plasmodium berghei [5])
O=[N+]([O-])c1ccc(-c2nn(-c3ccc(Br)cc3)cc2C2CC(c3ccccc3)=NN2c2ccccc2)cc1 (configuration not stated) | 2.01 mg/L (≈ 3.56 µM) | 3.85 mg/L (≈ 6.82 µM) | 62.79% | 32% | 9.84 days
CCC(=O)N1N=C(c2ccccc2)CC1c1cn(-c2ccc(Br)cc2)nc1-c1ccc(C)cc1 (configuration not stated) | 1.79 mg/L (≈ 3.49 µM) | 2.04 mg/L (≈ 3.98 µM) | 51.16% | 42% | 6.86 days
CC(=O)N(C1=NN(C(C)=O)C(c2cn(-c3ccc(C)cc3)nc2-c2ccc([N+](=O)[O-])cc2)S1)c1ccccc1 (configuration not stated) | 1.21 mg/L (≈ 2.24 µM) | 0.846 mg/L (≈ 1.57 µM) | 79.07% | 18% | 10.4 days
O=[N+]([O-])c1ccc(-c2nn(-c3ccc(Br)cc3)cc2/C=N/N=c2/scc(-c3ccc(Br)cc3)n2-c2ccccc2)cc1 | 1.07 mg/L (≈ 1.53 µM) | 2.9 mg/L (≈ 4.14 µM) | 67.44% | 28% | 12.26 days
CCC(=O)N1N=C(c2ccccc2)CC1c1cn(-c2ccc(Br)cc2)nc1-c1ccc([N+](=O)[O-])cc1 (configuration not stated) | 1.83 mg/L (≈ 3.36 µM) | 2.12 mg/L (≈ 3.9 µM) | 60.47% | 34% | 6.82 days
Cc1ccc(-n2cc(/C=N/N=c3/scc(-c4ccc(Br)cc4)n3-c3ccccc3)c(-c3ccc([N+](=O)[O-])cc3)n2)cc1 | 1.78 mg/L (≈ 2.8 µM) | 3.11 mg/L (≈ 4.9 µM) | 74.42% | 22% | 12.12 days
Cc1ccc(-c2nn(-c3ccc(C)cc3)cc2C2CC(c3ccccc3)=NN2c2ccccc2)cc1 (configuration not stated) | 1.78 mg/L (≈ 3.8 µM) | 3.09 mg/L (≈ 6.59 µM) | 69.77% | 26% | 10.82 days
Cc1ccc(-c2nn(-c3ccc(Br)cc3)cc2C=O)cc1 | 1.82 mg/L (≈ 5.33 µM) | 3.11 mg/L (≈ 9.12 µM) | 65.11% | 30% | 8.4 days
Cc1ccc(-c2nn(-c3ccc(C)cc3)cc2C=O)cc1 | 1.97 mg/L (≈ 7.13 µM) | 4.06 mg/L (≈ 14.7 µM) | 61.62% | 33% | 8.62 days
Cc1ccc(-c2nn(-c3ccc(C)cc3)cc2/C=N/NC(=S)Nc2ccccc2)cc1 | 2.26 mg/L (≈ 5.31 µM) | 3.01 mg/L (≈ 7.08 µM) | 60.47% | 34% | 9.23 days
CCC(=O)N1N=C(c2ccccc2)CC1c1cn(-c2ccc(C)cc2)nc1-c1ccc(C)cc1 (configuration not stated) | 1.02 mg/L (≈ 2.27 µM) | 1.6 mg/L (≈ 3.57 µM) | 55.81% | 38% | 8.84 days
Cc1ccc(-c2nn(-c3ccc(C)cc3)cc2C2CC(c3ccccc3)=NN2)cc1 (configuration not stated) | 2.37 mg/L (≈ 6.04 µM) | 2.84 mg/L (≈ 7.25 µM) | 65.12% | 30% | 7.62 days
CCCCCCCCCCCCCCCCOP(=O)([O-])OCC[N+](C)(C)C [MILTEFOSINE] | 0.3 mg/L (≈ 0.736 µM) | 3.19 mg/L (≈ 7.83 µM) |  |  | 
Cc1ccc(-c2nn(-c3ccc(Br)cc3)cc2/C=N/N=c2/scc(-c3ccc(Br)cc3)n2-c2ccccc2)cc1 | 2.21 mg/L (≈ 3.3 µM) | 4.06 mg/L (≈ 6.07 µM) | 83.72% | 14% | 11.22 days
CC(=O)N(C1=NN(C(C)=O)C(c2cn(-c3ccc(Br)cc3)nc2-c2ccc(C)cc2)S1)c1ccccc1 (configuration not stated) | 0.74 mg/L (≈ 1.29 µM) | 0.468 mg/L (≈ 0.815 µM) | 86.05% | 12% | 12.68 days
Cc1ccc(-c2nn(-c3ccc(Br)cc3)cc2/C=N/NC(=S)Nc2ccccc2)cc1 | 2.41 mg/L (≈ 4.91 µM) | 3.62 mg/L (≈ 7.39 µM) | 65.12% | 30% | 8.84 days
